Assay results: ChEMBL document CHEMBL1165950, “Design and synthesis of new potent anticancer pyrazoles with high FLT3 kinase inhibitory selectivity” (Bioorg Med Chem, 2010)

Columns and labels:
Type in all cases: functional
Conditions in all cases: read-out: Activity
SF-268 = assay: Cytotoxicity against human SF268 cells assessed as cell growth at 10 uM
In short: (§1)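 NCI-60 screen: cells grown in RPMI 1640 with 5% FBS and 2 mM L-glutamine, plated at 5000–40,000 cells/well according to doubling time, and preincubated 24 h at 37 °C, 5% CO2. The single 10 µM dose (DMSO stock) was added, then incubated 48 h. Cells were TCA-fixed and stained with 0.4% SRB, read at 515 nm, and growth % calculated against time-zero and control plates.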

K562 = assay: Cytotoxicity against human K562 cells assessed as cell growth at 10 uM
In short: (§2)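 Single-dose NCI-60 screen at 10 µM. Cells were grown in RPMI 1640 with 5% FBS and 2 mM L-glutamine, then treated for 48 h at 37 °C. Protein was measured by SRB staining with absorbance at 515 nm. Percentage growth was recorded, and inhibition percentage was calculated as 100 minus growth percentage.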

SF-295 = assay: Cytotoxicity against human SF295 cells assessed as cell growth at 10 uM; in short: as §1
DU-145 = assay: Cytotoxicity against human DU145 cells assessed as cell growth at 10 uM; in short: as §2
LOX IMVI = assay: Cytotoxicity against human LOXIMVI cells assessed as cell growth at 10 uM; in short: as §1
HOP-92 = assay: Cytotoxicity against human HOP92 cells assessed as cell growth at 10 uM; in short: as §2
TK-10 = assay: Cytotoxicity against human TK10 cells assessed as cell growth at 10 uM; in short: as §1
OVCAR-5 = assay: Cytotoxicity against human OVCAR5 cells assessed as cell growth at 10 uM; in short: as §1
UO-31 = assay: Cytotoxicity against human UO31 cells assessed as cell growth at 10 uM; in short: as §1
786-0 = assay: Cytotoxicity against human 786-0 cells assessed as cell growth at 10 uM; in short: as §2
HT-29 = assay: Cytotoxicity against human HT-29 cells assessed as cell growth at 10 uM; in short: as §2
EKVX = assay: Cytotoxicity against human EKVX cells assessed as cell growth at 10 uM; in short: as §2
ACHN = assay: Cytotoxicity against human ACHN cells assessed as cell growth at 10 uM; in short: as §2
CCRF-CEM = assay: Cytotoxicity against human CCRF-CEM cells assessed as cell growth at 10 uM; in short: as §2
SK-MEL-2 = assay: Cytotoxicity against human SK-MEL-2 cells assessed as cell growth at 10 uM; in short: as §1
SNB-19 = assay: Cytotoxicity against human SNB19 cells assessed as cell growth at 10 uM; in short: as §1
HCT-15 = assay: Cytotoxicity against human HCT15 cells assessed as cell growth at 10 uM; in short: as §2
SK-OV-3 = assay: Cytotoxicity against human SKOV3 cells assessed as cell growth at 10 uM; in short: as §1
OVCAR-3 = assay: Cytotoxicity against human OVCAR-3 cells assessed as cell growth at 10 uM; in short: as §1
M14 = assay: Cytotoxicity against human M14 cells assessed as cell growth at 10 uM; in short: as §1
MDA-MB-468 = assay: Cytotoxicity against human MDA-MB-468 cells assessed as cell growth at 10 uM; in short: as §1
A498 = assay: Cytotoxicity against human A498 cells assessed as cell growth at 10 uM; in short: as §2
HOP-62 = assay: Cytotoxicity against human HOP62 cells assessed as cell growth at 10 uM; in short: as §2
IGROV-1 = assay: Cytotoxicity against human IGROV1 cells assessed as cell growth at 10 uM; in short: as §2
RXF 393 = assay: Cytotoxicity against human RXF393 cells assessed as cell growth at 10 uM; in short: as §1
Malme-3M = assay: Cytotoxicity against human MALME-3M cells assessed as cell growth at 10 uM; in short: as §1
COLO 205 = assay: Cytotoxicity against human COLO205 cells assessed as cell growth at 10 uM; in short: as §2
UACC-257 = assay: Cytotoxicity against human UACC257 cells assessed as cell growth at 10 uM; in short: as §1
NCI-H23 = assay: Cytotoxicity against human NCI-H23 cells assessed as cell growth at 10 uM; in short: as §1
A549 = assay: Cytotoxicity against human A549 cells assessed as cell growth at 10 uM; in short: as §2
HCT-116 = assay: Cytotoxicity against human HCT116 cells assessed as cell growth at 10 uM; in short: as §2

Q: Which results are given for Cc1cc(O)cc(-c2nn(CC#N)cc2-c2ccnc(-c3ccc(C#N)cc3)c2)c1?
A: growth at 10 µM (SF-268): 102%; growth at 10 µM (K562): 70%; growth at 10 µM (SF-295): 91.3%; growth at 10 µM (DU-145): 96.3%; growth at 10 µM (LOX IMVI): 81.9%; growth at 10 µM (HOP-92): 72.3%; growth at 10 µM (TK-10): 78.4%; growth at 10 µM (OVCAR-5): 107%; growth at 10 µM (UO-31): 60.1%; growth at 10 µM (786-0): 77.9%; growth at 10 µM (HT-29): 66.3%; growth at 10 µM (EKVX): 79.1%; growth at 10 µM (ACHN): 65.2%; growth at 10 µM (CCRF-CEM): 81.2%; growth at 10 µM (SK-MEL-2): 78.5%; growth at 10 µM (SNB-19): 85.2%; growth at 10 µM (HCT-15): 70.4%; growth at 10 µM (SK-OV-3): 88.5%; growth at 10 µM (OVCAR-3): 110%; growth at 10 µM (M14): 90.3%; growth at 10 µM (MDA-MB-468): 33.7%; growth at 10 µM (A498): 103%; growth at 10 µM (HOP-62): 85.4%; growth at 10 µM (IGROV-1): 77.3%; growth at 10 µM (RXF 393): 59.4%; growth at 10 µM (Malme-3M): 125%; growth at 10 µM (COLO 205): 66.1%; growth at 10 µM (UACC-257): 94.2%; growth at 10 µM (NCI-H23): 72.7%; growth at 10 µM (A549): 83.2%; growth at 10 µM (HCT-116): 65.7%
